For test [1], the target named is T1, Prostaglandin G/H synthase 2 (Homo sapiens, UniProt P35354).
T1 sequence (P35354 whole entry): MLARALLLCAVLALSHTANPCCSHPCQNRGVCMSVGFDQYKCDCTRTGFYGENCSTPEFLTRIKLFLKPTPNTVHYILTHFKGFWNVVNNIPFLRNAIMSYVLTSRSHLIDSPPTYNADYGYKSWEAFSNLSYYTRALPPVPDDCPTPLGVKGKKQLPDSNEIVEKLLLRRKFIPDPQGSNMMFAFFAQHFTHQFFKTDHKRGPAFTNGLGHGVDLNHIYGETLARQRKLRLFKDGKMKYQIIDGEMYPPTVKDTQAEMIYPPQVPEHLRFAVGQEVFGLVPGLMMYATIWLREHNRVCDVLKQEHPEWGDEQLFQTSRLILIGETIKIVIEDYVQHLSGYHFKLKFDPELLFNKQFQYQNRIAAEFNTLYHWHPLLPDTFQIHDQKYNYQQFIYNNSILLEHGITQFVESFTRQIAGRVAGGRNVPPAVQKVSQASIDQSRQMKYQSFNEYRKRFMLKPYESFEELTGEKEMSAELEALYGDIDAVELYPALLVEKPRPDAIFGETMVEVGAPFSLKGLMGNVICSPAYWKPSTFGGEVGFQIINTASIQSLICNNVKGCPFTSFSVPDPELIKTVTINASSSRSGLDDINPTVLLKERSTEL
The test is described as follows: Inhibitory activity against Prostaglandin G/H synthase 2 in human whole blood assay as LPS induced PGE-2 generation. The class given is tissue-based.

The target in test [2] is T2, Prostaglandin G/H synthase 1 (Homo sapiens, UniProt P23219). The test is described as follows: Inhibitory activity against Prostaglandin G/H synthase 1 in human whole blood assay as TXB2 generation. It is filed as tissue-based. The method in brief:
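COX-1 activity measured in human whole blood by TXB2 generation. IC50 values were estimated by nonlinear regression of dose–response curves and are the average of three determinations.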

Test [3] deals with T2, Prostaglandin G/H synthase 1. As to the kind of experiment: Ratio for inhibition of COX-1 to that of COX-2.

T2 sequence (P23219 whole entry): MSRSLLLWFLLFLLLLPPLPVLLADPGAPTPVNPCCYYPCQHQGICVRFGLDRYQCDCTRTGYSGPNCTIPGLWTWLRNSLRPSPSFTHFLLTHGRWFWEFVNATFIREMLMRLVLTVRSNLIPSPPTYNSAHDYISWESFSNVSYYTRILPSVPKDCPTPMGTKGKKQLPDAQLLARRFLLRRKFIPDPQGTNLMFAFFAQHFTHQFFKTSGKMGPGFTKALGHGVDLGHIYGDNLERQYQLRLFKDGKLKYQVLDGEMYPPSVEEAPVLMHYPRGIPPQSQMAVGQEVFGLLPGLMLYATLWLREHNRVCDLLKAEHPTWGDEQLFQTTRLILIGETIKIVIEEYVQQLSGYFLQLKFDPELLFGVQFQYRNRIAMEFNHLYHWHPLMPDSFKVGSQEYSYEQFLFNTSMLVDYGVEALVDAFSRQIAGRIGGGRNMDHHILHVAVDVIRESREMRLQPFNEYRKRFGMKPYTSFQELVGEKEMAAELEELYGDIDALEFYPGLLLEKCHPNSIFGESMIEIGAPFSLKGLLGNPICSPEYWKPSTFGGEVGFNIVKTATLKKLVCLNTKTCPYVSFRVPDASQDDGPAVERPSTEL

As a reminder, the IC50 is the concentration that gives 50% inhibition. Consider `CCCCCCCCCCCCCCCc1cccc(OCC)c1CSc1nc2ccccc2s1`, for which, in test [1], the IC50 is greater than 10 µM.

In test [1], `CCCCCCCCCCCCCCCc1cccc(OCC)c1CSc1nc2ccc(OC(F)F)cc2[nH]1` displayed an IC50 greater than 10 µM.

Regarding `CCCCCCCCCCCCCCCc1cccc(OCC)c1CSc1nc2ccc([N+](=O)[O-])cc2[nH]1`, the figures for the IC50 in test [1] and in test [2] were 3.84 µM and greater than 500 µM, respectively.

Take `CCCCCCCCCCCCCCCc1cccc(OC)c1CSc1nc2ccccc2s1`: the IC50 in test [1] was 1.06 µM; in test [2] it was greater than 500 µM. The Ratio in test [3] is greater than 470.

On to `CCCCCCCCCCCCCCCc1cccc(OCC)c1CSc1nc2ccc(OC)cc2[nH]1`, for which the IC50 in test [1] was 6.25 µM; in test [2], greater than 500 µM.

`CCCCCCCCCCCCCCCc1cccc(OCC)c1CSc1nc2ccccc2[nH]1`: the IC50 was 1.47 µM in test [1] and greater than 500 µM in test [2]. Moreover, the Ratio in test [3] is greater than 340.

`CCCCCCCCCCCCCCCc1cccc(OCC)c1CSc1nc2ccccc2o1` returned an IC50 in test [1] greater than 10 µM.

Turning to `CCCCCCCCCCCCCCCc1cccc(OCC)c1CSc1nc2cc(OC)ccc2[nH]1`, the Ratio in test [3] was greater than 80.

With `CCCCCCCCCCCCCCCc1cccc(OC)c1CSc1nc2ccccc2o1`, the figures for the 50% inhibitory concentration (IC50) in test [1] and in test [2] were 2.77 µM and greater than 500 µM, respectively. Besides, the Ratio in test [3] was greater than 220.

In the case of `CCCCCCCCCCCCCCCc1cccc(OCC)c1CSc1nc2cc([N+](=O)[O-])ccc2[nH]1`, the Ratio in test [3] was greater than 130.

Regarding `CCCCCCCCCCCCCCCc1cccc(OC)c1CSc1nc2ccc([N+](=O)[O-])cc2[nH]1`, the values for the IC50 in test [1] and in test [2] were 2.27 µM and greater than 500 µM, respectively.

Regarding `CCCCCCCCCCCCCCCc1cccc(OCC)c1CSc1nc2ccc(C)cc2[nH]1`, the IC50 in test [1] was greater than 10 µM.

Take `CCCCCCCCCCCCCCCc1cccc(O)c1CSc1nc2cc(OC)ccc2[nH]1`: the IC50 in test [1] came out at 1 µM; in test [2], 384 µM. For the same compound, the Ratio in test [3] came out at 384.

`CCCCCCCCCCCCCCCc1cccc(OC)c1CSc1nc2cc(OC)ccc2[nH]1`: the IC50 in test [1] was greater than 10 µM.

The compound `CCCCCCCCCCCCCCCc1cccc(OC)c1CSc1nc2cc(OC(F)F)ccc2[nH]1` had an IC50 in test [1] greater than 10 µM.

Turning to `CCCCCCCCCCCCCCCc1cccc(OC)c1CSc1nc2cc([N+](=O)[O-])ccc2[nH]1`, the Ratio in test [3] is greater than 220.

Take `CCCCCCCCCCCCCCCc1cccc(OC)c1CSc1nc2ccccc2[nH]1`: the IC50 in test [1] was greater than 10 µM.

For `CCCCCCCCCCCCCCCc1cccc(OC)c1CSc1nc2cc(C)ccc2[nH]1`, the IC50 in test [1] was 2.63 µM; in test [2], greater than 500 µM. Further, the Ratio in test [3] was greater than 190.
